Experimental data: ChEMBL document CHEMBL3868583, “6-Aryl substituted 4-(4-cyanomethyl) phenylamino quinazolines as a new class of isoform-selective PI3K-alpha inhibitors” (Eur J Med Chem, 2016)
Values after ≈ are worked out from the molar mass of the structure shown.

What was measured:
[1] = biological target: Phosphatidylinositol 4,5-bisphosphate 3-kinase catalytic subunit alpha isoform (Homo sapiens, UniProt P42336); assay: Inhibition of PI3Kalpha (unknown origin) using diC8 PIP2 as substrate at 0.5 uM after 80 mins by ADP-glo assay
Phosphatidylinositol 4,5-bisphosphate 3-kinase catalytic subunit alpha isoform, sequence (P42336 whole entry, canonical isoform): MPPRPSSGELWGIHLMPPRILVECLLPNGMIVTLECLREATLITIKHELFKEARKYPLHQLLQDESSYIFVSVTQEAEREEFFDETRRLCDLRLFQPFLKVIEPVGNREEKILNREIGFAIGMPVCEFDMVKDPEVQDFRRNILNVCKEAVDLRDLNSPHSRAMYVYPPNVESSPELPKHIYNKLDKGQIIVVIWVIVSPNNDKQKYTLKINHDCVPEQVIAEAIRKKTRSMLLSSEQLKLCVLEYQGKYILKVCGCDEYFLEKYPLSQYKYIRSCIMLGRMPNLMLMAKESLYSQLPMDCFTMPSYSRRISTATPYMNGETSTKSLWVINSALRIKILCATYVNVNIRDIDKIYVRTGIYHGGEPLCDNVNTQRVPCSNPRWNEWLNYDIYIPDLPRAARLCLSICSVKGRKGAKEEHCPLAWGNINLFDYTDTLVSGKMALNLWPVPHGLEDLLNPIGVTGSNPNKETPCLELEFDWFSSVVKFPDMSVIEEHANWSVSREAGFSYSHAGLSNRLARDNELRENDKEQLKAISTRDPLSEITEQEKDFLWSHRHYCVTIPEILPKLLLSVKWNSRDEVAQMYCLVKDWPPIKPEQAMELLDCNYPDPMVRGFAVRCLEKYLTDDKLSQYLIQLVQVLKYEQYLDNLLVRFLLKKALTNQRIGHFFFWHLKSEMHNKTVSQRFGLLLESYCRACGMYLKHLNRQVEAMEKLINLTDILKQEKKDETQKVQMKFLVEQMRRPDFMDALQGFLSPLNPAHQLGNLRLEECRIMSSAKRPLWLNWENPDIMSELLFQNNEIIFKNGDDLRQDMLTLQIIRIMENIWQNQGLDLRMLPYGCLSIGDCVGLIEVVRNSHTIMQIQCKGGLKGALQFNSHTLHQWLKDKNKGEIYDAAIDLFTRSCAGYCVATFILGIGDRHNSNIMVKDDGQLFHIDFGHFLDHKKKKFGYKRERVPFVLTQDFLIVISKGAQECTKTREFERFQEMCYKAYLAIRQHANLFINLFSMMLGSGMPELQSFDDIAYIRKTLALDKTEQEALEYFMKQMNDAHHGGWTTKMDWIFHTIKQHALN

[2] = Cytotoxicity against human HL60 cells assessed as cell growth inhibition after 48 hrs by MTT assay; assay type: functional; conditions: HL-60, 48 h
How it was run: (§1)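 MTT assay: 3 × 10^3 cells/well seeded, compounds added after 24 h at final […], 48 h exposure. MTT (2.5 mg/mL in PBS) added, formazan dissolved in DMSO, absorbance 570 nm. Viability as % of untreated; three independent experiments, mean ± SD.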

[3] = Cytotoxicity against human A375 cells assessed as cell growth inhibition after 48 hrs by MTT assay; assay type: functional; conditions: A-375, 48 h; how it was run: as §1
[4] = Cytotoxicity against human MCF7 cells assessed as cell growth inhibition after 48 hrs by MTT assay; assay type: functional; conditions: MCF7, 48 h; how it was run: as §1
[5] = Cytotoxicity against human PANC1 cells assessed as cell growth inhibition after 48 hrs by MTT assay; assay type: functional; conditions: PANC-1, 48 h; how it was run: as §1
[6] = Cytotoxicity against human PC3 cells assessed as cell growth inhibition after 48 hrs by MTT assay; assay type: functional; conditions: PC-3, 48 h; how it was run: as §1
Homo sapiens [7] = organism: Homo sapiens; assay: Selectivity ratio of IC50 for PI3Kdelta (unknown origin) to IC50 for PI3Kalpha (unknown origin)
Homo sapiens [8] = organism: Homo sapiens; assay: Selectivity ratio of IC50 for PI3Kgamma (unknown origin) to IC50 for PI3Kalpha (unknown origin)
Homo sapiens [9] = organism: Homo sapiens; assay: Selectivity ratio of IC50 for PI3Kbeta (unknown origin) to IC50 for PI3Kalpha (unknown origin)
[10] = Thermodynamic equilibrium solubility of compound in water up to 300 ug after 4 hrs by UV absorbance method; assay type: physicochemical; conditions: read-out: Therm_solubility
How it was run: (§2)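 Methanol stock evaporated in wells to give 1–300 µg solid; 200 µl medium (water, PBS, SGF or SIF) added, shaken 300 rpm 4 h at 25 ± 1 °C, equilibrated overnight, centrifuged; supernatant UV absorbance at λmax; saturation point from concentration–absorbance curve; triplicate.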

[11] = Thermodynamic equilibrium solubility of compound in PBS up to 300 ug after 4 hrs by UV absorbance method; assay type: physicochemical; conditions: read-out: Therm_solubility; how it was run: as §2
[12] = Thermodynamic equilibrium solubility of compound in simulated gastric fluid up to 300 ug after 4 hrs by UV absorbance method; assay type: ADME; conditions: read-out: Therm_solubility; how it was run: as §2
[13] = Thermodynamic equilibrium solubility of compound in simulated intestinal fluid up to 300 ug after 4 hrs by UV absorbance method; assay type: ADME; conditions: read-out: Therm_solubility; how it was run: as §2

Row | SMILES | inhibition [1] [%] | Ratio IC50 (Homo sapiens [7]) | Ratio IC50 (Homo sapiens [8]) | Ratio IC50 (Homo sapiens [9]) | solubility thermodynamic at 4 h [10] [µg/mL] | solubility thermodynamic at 4 h [11] [µg/mL] | solubility thermodynamic at 4 h [12] [µg/mL] | solubility thermodynamic at 4 h [13] [µg/mL] | GI50 [2] [µM] | GI50 [3] [µM] | GI50 [4] [µM] | GI50 [5] [µM] | GI50 [6] [µM]
1 | N#CCc1ccc(Nc2ncnc3ccc(-c4ccc5c(c4)OCCO5)cc23)cc1 | 33 | > 29.2 | 4 | > 29.2 |  |  |  |  | 21 | 27 | 34 | 32 | 34
2 | CC(=O)Nc1cccc(-c2ccc3ncnc(Nc4ccc(CC#N)cc4)c3c2)c1 | 16.4 |  |  |  |  |  |  |  | 32 | 24 | 23 | 40 | 27
3 | N#CCc1ccc(Nc2ncnc3ccc(-c4ccc(OCc5ccc(F)cc5)cc4)cc23)cc1 | 11 |  |  |  |  |  |  |  | 14 | 16 | 12 | 13 | 13
4 | C=Cc1ccc(-c2ccc3ncnc(Nc4ccc(CC#N)cc4)c3c2)cc1 | 36.4 | 1 |  | 1 |  |  |  |  | 16 | 27 | 11 | 32 | 34
5 | CCOc1ccc(-c2ccc(-c3ccc4ncnc(Nc5ccc(CC#N)cc5)c4c3)cc2)cc1 |  |  |  |  |  |  |  |  | 16 | 30 | 26 | 33 | 17
6 | N#CCc1ccc(Nc2ncnc3ccc(-c4cccc5c4sc4ccccc45)cc23)cc1 |  |  |  |  |  |  |  |  | 31 | 34 | 34 | 33 | 18
7 | N#CCc1ccc(Nc2ncnc3ccc(-c4ccc(-c5ccccc5)cc4F)cc23)cc1 | 20.3 |  |  |  |  |  |  |  | 16 | 32 | 13 | 33 | 14
8 | N#CCc1ccc(Nc2ncnc3ccc(-c4ccc(-c5ccccc5)cc4)cc23)cc1 |  |  |  |  |  |  |  |  | 16 | 13 | 29 | 30 | 10
9 | N#CCc1ccc(Nc2ncnc3ccc(-c4ccc5c(c4)OCO5)cc23)cc1 | 48.6 | > 31.1 | 0.6 | > 31.1 |  |  |  |  | 27 | 24 | 34 | 33 | 7
10 | N#CCc1ccc(Nc2ncnc3ccc(-c4cnc5ccccc5c4)cc23)cc1 |  |  |  |  |  |  |  |  | 44 | 89 | 32 | 90 | 23

Continued, in another order:

Row | inhibition [1] [%] | Ratio IC50 (Homo sapiens [7]) | Ratio IC50 (Homo sapiens [8]) | Ratio IC50 (Homo sapiens [9]) | solubility thermodynamic at 4 h [10] [µg/mL] | solubility thermodynamic at 4 h [11] [µg/mL] | solubility thermodynamic at 4 h [12] [µg/mL] | solubility thermodynamic at 4 h [13] [µg/mL] | SMILES | GI50 [2] [µM] | GI50 [3] [µM] | GI50 [4] [µM] | GI50 [5] [µM] | GI50 [6] [µM]
11 | 17 |  |  |  |  |  |  |  | N#CCc1ccc(Nc2ncnc3ccc(-c4ccc(F)cc4F)cc23)cc1 | 7 | 9 | 10 | 21 | 28
12 | 45.6 | > 14.2 | 0.5 | > 14.2 |  |  |  |  | N#CCc1ccc(Nc2ncnc3ccc(-c4ccncc4)cc23)cc1 | 32 | 35 | 32 | 39 | 76
13 | 1.5 |  |  |  |  |  |  |  | N#CCc1ccc(Nc2ncnc3ccc(-c4cccc5c4oc4ccccc45)cc23)cc1 | 12 | 36 | 27 | 31 | 16
14 | 38.1 | > 22.2 | 1.9 | > 22.2 |  |  |  |  | N#CCc1ccc(Nc2ncnc3ccc(-c4cccc([N+](=O)[O-])c4)cc23)cc1 | 15 | 23 | 12 | 7 | 29
15 | 44 | > 37 | 0.5 | > 37 |  |  |  |  | CC(=O)c1ccc(-c2ccc3ncnc(Nc4ccc(CC#N)cc4)c3c2)cc1 | 28 | 32 | 45 | 13 | 24
16 | 2.7 |  |  |  |  |  |  |  | N#CCc1ccc(Nc2ncnc3ccc(-c4cc5ccccc5s4)cc23)cc1 | 14 | 14 | 8 | 24 | 13
17 | 1.3 |  |  |  |  |  |  |  | N#CCc1ccc(Nc2ncnc3ccc(-c4ccccc4C=O)cc23)cc1 | 42 | 39 | 91 | 90 | 21
18 | 8.2 |  |  |  |  |  |  |  | N#CCc1ccc(Nc2ncnc3ccc(-c4ccc5ccccc5c4)cc23)cc1 | 25 | 31 | 16 | 48 | 22
19 | 69.9 | 2.3 | 16 | 5.8 | 5 (≈ 14.2 µM) | 5 (≈ 14.2 µM) | 125 (≈ 355 µM) | 5 (≈ 14.2 µM) | N#CCc1ccc(Nc2ncnc3ccc(-c4cccc(O)c4)cc23)cc1 | 24 | 28 | 15 | 36 | 37
20 | 4.1 |  |  |  |  |  |  |  | Cc1ccccc1-c1ccc2ncnc(Nc3ccc(CC#N)cc3)c2c1 | 36 | 32 | > 100 | 68 | 38
21 | 29.8 |  |  |  |  |  |  |  | N#CCc1ccc(Nc2ncnc3ccc(-c4cc5ccccc5o4)cc23)cc1 | 17 | 10 | 9 | 28 | 8
